In ChEMBL document CHEMBL4017535 (J Med Chem, 2017):

Assays:
[1] = Intrinsic clearance in monkey hepatocytes; assay type: ADME, cell-based, Macaca mulatta, Hepatocyte; conditions: rhesus monkey, read-out: CLH (converted)
[2] = Oral bioavailability in mouse at 10 mg/kg; assay type: ADME, organism-based; conditions: in vivo
Method in brief: (§1)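 Mouse PK: 3 mg/kg IV and 10 mg/kg PO. Clearance is expressed unbound, Cl_p,u in L/hr/kg. AUC is unbound, in µM*hr. FaFg is computed as F/(1-Clp/Qh), with mouse liver blood flow Qh 5.2 L/hr/kg. Unbound plasma fraction was measured separately.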

[3] = Half life in po dosed dog; assay type: ADME, organism-based, Canis lupus familiaris; conditions: in vivo
[4] = Intrinsic clearance in rat hepatocytes; assay type: ADME, cell-based, Hepatocyte; conditions: read-out: CLH (converted)
[5] = Oral bioavailability in human at 1 mg; assay type: ADME, organism-based; conditions: in vivo
Method in brief: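 Human F (%) was estimated from observed F in preclinical species. It accompanies a clinical 1 mg oral dose given to cancer patients (n = 3).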

Rattus norvegicus [6] = experiment: Unbound AUC in rat at 1 mg/kg, po; conditions: in vivo
Liver [7] = experiment: Unbound intrinsic clearance in mouse liver microsomes; assay type: ADME, microsome
Method in brief: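 Liver microsome stability is expressed as unbound intrinsic clearance, Cl_int,u, in L/hr/kg. Dextromethorphan served as the in-house low-clearance reference control and verapamil as the high-clearance reference control.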

[8] = biological target: Bromodomain testis-specific protein (Homo sapiens, UniProt Q58F21); experiment: Binding affinity to BRDT BD1 to BD2 (N21 to P380 residues) (unknown origin)
Peregrin = Peregrin (Homo sapiens, UniProt P55201); experiment: Binding affinity to human BRPF1 (E627 to G740 residues) expressed in bacterial expression system by BROMOscan assay
[9] = biological target: Histone acetyltransferase KAT2A (Homo sapiens, UniProt Q92830); experiment: Binding affinity to human GCN5L2 (E726 to K837 residues) expressed in bacterial expression system by BROMOscan assay
[10] = biological target: Bromodomain-containing protein 7 (Homo sapiens, UniProt Q9NPI1); experiment: Binding affinity to human BRD7 (L125 to R254 residues) expressed in mammalian expression system by BROMOscan assay
[11] = biological target: Bromodomain-containing protein 9 (Homo sapiens, UniProt Q9H8M2); experiment: Binding affinity to human BRD9 (R130 to V259 residues) expressed in bacterial expression system by BROMOscan assay
Kasumi 1 = experiment: Antitumor activity against gamma-irradiated human Kasumi-1 cells xenografted in NOD.SCID mouse assessed as tumor growth inhibition at 1 mg/kg, po qd for 25 days relative to control; assay type: functional; conditions: Kasumi 1, light or radiation study, 600 h, read-out: TGI
Method in brief: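 Kasumi-1 AML xenograft in mice, with tumor growth inhibition (TGI) as the read-out. For the test agent, dosing was oral, once daily at 1 mg/kg for 25 days, with tolerability tracked as body-weight loss. For 5-azacitidine, dosing was IV, Q7d, at 8 mg/kg.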

[12] = Half life in po dosed monkey; assay type: ADME, organism-based, Macaca mulatta; conditions: rhesus monkey, in vivo
[13] = Intrinsic clearance in monkey liver microsomes; assay type: ADME, Macaca mulatta, microsome; conditions: rhesus monkey, read-out: CLH (converted)
[14] = Intrinsic clearance in dog liver microsomes; assay type: ADME, Canis lupus familiaris, microsome; conditions: read-out: CLH (converted)
Rattus norvegicus [15] = experiment: Plasma unbound clearance in rat at 1 mg/kg, iv; assay type: ADME, organism-based; conditions: in vivo
Method in brief: (§2)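 In rats, 1 mg/kg was given by both IV and PO routes. IV clearance is unbound (Cl_p,u, L/hr/kg). FaFg is taken as F/(1-Clp/Qh), using rat Qh 3.8 L/hr/kg. Unbound plasma fraction was determined in rat plasma.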

[16] = Oral bioavailability in rat at 1 mg/kg; assay type: ADME, organism-based; conditions: in vivo; method in brief: as §2
Protein polybromo-1 = Protein polybromo-1 (Homo sapiens, UniProt Q86U86); experiment: Binding affinity to human PBRM1 bromodomain-2 (S178 to E291 residues) expressed in bacterial expression system by BROMOscan assay
[17] = biological target: Chromatin remodeling regulator CECR2 (Homo sapiens, UniProt Q9BXF3); experiment: Binding affinity to human CECR2 (P423 to D543 residues) expressed in bacterial expression system by BROMOscan assay
Liver [18] = experiment: Unbound intrinsic clearance in rat liver microsomes at 10 uM preincubated for 5 mins followed by NADPH addition measured after 60 mins by HPLC-UV-MS analysis; assay type: ADME, microsome; conditions: 1 h
[19] = biological target: Bromodomain adjacent to zinc finger domain protein 2B (Homo sapiens, UniProt Q9UIF8); experiment: Binding affinity to human BAZ2B (S2054 to S2168 residues) expressed in bacterial expression system by BROMOscan assay
Adenosine receptor A2b = Adenosine receptor A2b (Homo sapiens, UniProt P29275); experiment: Antagonist activity at adenosine A2B receptor (unknown origin)
[20] = Half life in rat at 1 mg/kg, po; assay type: ADME, organism-based; conditions: in vivo
[21] = Plasma clearance in mouse at 3 mg/kg, iv; assay type: ADME, organism-based
[22] = biological target: E3 ubiquitin-protein ligase TRIM33 (Homo sapiens, UniProt Q9UPN9); experiment: Binding affinity to human TRIM33 (PHD, Bromo) (D882 to A1087 residues) expressed in bacterial expression system by BROMOscan assay
Mus musculus [23] = experiment: Plasma unbound clearance in mouse at 3 mg/kg, iv; assay type: ADME, organism-based; conditions: in vivo; method in brief: as §1
[24] = biological target: SWI/SNF-related matrix-associated actin-dependent regulator of chromatin subfamily A member 4 (Homo sapiens, UniProt P51532); experiment: Binding affinity to human SMARCA4 (A1448 to S1575 residues) expressed in bacterial expression system by BROMOscan assay
[25] = Fraction unbound in rat plasma at 1 uM after 4 hrs by LC-MS/MS method; assay type: ADME, cell-free
Rattus norvegicus [26] = experiment: Oral absorption in rat at 1 mg/kg; assay type: ADME, organism-based; conditions: in vivo
Method in brief: (§3)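 Oral absorption is expressed as FaFg, calculated as F/(1-Clp/Qh). Liver blood flow (Qh) was 5.2 L/hr/kg for mouse and 3.8 L/hr/kg for rat. Mouse dosing was 3 mg/kg IV and 10 mg/kg PO; rat dosing was 1 mg/kg IV and PO.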

[27] = Apparent oral plasma clearance in human at 1 mg; assay type: ADME
Method in brief: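 Clinical PK in subjects with cancer after a single 1 mg oral dose, n = 3. Apparent clearance was reported as PO CLp/F in L/hr.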

[28] = biological target: Histone acetyltransferase KAT2B (Homo sapiens, UniProt Q92831); experiment: Binding affinity to human PCAF (G715 to D831 residues) expressed in mammalian expression system by BROMOscan assay
[29] = Plasma clearance in iv dosed monkey; assay type: ADME, organism-based, Macaca mulatta; conditions: rhesus monkey
[30] = Plasma clearance in rat at 1 mg/kg, iv; assay type: ADME, organism-based
[31] = Intrinsic clearance in mouse hepatocytes; assay type: ADME, cell-based, Hepatocyte; conditions: read-out: CLH (converted)
[32] = Plasma clearance in iv dosed dog; assay type: ADME, organism-based, Canis lupus familiaris
[33] = biological target: Bromodomain-containing protein 8 (Homo sapiens, UniProt Q9H0E9); experiment: Binding affinity to human BRD8 (1) (S700 to F854 residues) expressed in mammalian expression system by BROMOscan assay
Mus musculus [34] = experiment: Toxicity in NOD.SCID mouse assessed as maximum mean body weight loss at 1 mg/kg, po qd for 25 days (reference value: 9%); assay type: organism-based; conditions: in vivo, 600 h
Mus musculus [35] = experiment: Oral absorption in mouse at 10 mg/kg; assay type: ADME, organism-based; conditions: in vivo; method in brief: as §3

Sequence of Bromodomain-containing protein 8 (Q9H0E9 whole entry, the tested form may be a part): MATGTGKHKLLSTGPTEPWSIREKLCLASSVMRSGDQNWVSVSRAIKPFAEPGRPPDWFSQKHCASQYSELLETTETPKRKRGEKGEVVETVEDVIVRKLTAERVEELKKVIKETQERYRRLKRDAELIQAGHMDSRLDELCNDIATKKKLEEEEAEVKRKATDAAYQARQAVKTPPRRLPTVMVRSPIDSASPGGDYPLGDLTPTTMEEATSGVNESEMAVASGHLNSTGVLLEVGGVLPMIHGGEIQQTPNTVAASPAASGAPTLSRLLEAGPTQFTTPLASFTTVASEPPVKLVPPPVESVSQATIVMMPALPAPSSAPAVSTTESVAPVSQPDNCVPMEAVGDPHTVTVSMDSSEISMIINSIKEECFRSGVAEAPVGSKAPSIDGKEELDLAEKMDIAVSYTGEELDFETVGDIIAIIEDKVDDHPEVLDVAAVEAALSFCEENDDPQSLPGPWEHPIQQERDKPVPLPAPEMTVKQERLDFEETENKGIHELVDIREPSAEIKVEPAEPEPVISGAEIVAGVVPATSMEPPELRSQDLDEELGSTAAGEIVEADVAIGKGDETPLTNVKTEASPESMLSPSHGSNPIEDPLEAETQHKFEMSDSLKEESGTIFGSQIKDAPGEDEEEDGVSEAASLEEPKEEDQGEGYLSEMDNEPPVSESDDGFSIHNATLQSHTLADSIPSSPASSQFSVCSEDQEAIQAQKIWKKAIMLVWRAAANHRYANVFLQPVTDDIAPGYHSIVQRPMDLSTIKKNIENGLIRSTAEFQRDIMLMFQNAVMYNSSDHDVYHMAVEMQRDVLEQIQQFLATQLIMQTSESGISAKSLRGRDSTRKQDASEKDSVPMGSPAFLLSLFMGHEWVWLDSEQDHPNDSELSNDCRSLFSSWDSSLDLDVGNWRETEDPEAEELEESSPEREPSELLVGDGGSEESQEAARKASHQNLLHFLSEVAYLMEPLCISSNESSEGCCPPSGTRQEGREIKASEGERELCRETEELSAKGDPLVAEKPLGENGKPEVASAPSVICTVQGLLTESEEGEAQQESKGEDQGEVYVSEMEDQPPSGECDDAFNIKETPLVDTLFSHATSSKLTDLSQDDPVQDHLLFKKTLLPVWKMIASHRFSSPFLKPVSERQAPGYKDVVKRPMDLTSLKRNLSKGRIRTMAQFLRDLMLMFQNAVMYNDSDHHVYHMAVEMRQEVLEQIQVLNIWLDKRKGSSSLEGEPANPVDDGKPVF
Sequence of SWI/SNF-related matrix-associated actin-dependent regulator of chromatin subfamily A member 4 (P51532 whole entry, the tested form may be a part): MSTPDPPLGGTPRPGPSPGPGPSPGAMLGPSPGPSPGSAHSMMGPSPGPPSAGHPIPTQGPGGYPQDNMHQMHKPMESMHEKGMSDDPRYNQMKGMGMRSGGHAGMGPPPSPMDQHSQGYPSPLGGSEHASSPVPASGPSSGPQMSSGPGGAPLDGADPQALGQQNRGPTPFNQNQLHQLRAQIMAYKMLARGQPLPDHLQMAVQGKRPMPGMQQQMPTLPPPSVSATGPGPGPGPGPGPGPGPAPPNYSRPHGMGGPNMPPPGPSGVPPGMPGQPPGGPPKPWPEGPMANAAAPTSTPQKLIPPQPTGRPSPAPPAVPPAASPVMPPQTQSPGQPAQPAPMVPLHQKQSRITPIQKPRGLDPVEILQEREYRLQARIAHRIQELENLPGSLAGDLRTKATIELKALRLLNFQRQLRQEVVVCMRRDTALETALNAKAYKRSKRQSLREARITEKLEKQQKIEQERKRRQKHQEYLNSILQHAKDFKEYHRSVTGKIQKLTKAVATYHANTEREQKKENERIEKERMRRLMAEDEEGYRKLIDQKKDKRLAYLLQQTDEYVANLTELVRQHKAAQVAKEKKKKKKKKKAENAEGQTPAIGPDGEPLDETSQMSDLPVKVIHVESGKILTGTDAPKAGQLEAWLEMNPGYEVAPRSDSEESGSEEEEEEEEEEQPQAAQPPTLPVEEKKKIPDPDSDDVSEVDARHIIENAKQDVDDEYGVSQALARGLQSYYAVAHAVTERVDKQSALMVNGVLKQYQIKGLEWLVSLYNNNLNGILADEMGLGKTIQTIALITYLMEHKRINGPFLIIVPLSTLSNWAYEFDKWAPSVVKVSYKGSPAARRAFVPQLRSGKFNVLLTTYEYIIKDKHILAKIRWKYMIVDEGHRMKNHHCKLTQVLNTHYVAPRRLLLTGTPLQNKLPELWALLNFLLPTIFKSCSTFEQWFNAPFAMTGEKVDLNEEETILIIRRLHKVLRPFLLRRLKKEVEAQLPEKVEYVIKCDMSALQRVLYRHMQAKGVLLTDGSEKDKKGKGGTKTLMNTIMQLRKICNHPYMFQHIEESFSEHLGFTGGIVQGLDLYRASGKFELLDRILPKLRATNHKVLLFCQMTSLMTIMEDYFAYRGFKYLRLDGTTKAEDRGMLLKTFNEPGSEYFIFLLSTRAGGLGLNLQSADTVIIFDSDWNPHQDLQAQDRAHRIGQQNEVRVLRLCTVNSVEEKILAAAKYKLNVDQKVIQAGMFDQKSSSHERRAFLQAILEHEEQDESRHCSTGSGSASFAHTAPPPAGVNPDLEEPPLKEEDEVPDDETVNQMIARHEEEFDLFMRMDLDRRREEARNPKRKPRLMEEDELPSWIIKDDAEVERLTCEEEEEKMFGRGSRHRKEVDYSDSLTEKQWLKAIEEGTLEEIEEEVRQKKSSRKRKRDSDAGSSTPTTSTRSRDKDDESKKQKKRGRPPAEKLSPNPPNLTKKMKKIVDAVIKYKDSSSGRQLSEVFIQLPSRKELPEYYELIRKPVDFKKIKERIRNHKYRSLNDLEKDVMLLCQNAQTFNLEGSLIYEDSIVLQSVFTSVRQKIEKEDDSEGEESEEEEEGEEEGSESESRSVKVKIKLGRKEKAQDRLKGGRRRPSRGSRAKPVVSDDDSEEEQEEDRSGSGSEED
Sequence of Protein polybromo-1 (Q86U86 whole entry, the tested form may be a part): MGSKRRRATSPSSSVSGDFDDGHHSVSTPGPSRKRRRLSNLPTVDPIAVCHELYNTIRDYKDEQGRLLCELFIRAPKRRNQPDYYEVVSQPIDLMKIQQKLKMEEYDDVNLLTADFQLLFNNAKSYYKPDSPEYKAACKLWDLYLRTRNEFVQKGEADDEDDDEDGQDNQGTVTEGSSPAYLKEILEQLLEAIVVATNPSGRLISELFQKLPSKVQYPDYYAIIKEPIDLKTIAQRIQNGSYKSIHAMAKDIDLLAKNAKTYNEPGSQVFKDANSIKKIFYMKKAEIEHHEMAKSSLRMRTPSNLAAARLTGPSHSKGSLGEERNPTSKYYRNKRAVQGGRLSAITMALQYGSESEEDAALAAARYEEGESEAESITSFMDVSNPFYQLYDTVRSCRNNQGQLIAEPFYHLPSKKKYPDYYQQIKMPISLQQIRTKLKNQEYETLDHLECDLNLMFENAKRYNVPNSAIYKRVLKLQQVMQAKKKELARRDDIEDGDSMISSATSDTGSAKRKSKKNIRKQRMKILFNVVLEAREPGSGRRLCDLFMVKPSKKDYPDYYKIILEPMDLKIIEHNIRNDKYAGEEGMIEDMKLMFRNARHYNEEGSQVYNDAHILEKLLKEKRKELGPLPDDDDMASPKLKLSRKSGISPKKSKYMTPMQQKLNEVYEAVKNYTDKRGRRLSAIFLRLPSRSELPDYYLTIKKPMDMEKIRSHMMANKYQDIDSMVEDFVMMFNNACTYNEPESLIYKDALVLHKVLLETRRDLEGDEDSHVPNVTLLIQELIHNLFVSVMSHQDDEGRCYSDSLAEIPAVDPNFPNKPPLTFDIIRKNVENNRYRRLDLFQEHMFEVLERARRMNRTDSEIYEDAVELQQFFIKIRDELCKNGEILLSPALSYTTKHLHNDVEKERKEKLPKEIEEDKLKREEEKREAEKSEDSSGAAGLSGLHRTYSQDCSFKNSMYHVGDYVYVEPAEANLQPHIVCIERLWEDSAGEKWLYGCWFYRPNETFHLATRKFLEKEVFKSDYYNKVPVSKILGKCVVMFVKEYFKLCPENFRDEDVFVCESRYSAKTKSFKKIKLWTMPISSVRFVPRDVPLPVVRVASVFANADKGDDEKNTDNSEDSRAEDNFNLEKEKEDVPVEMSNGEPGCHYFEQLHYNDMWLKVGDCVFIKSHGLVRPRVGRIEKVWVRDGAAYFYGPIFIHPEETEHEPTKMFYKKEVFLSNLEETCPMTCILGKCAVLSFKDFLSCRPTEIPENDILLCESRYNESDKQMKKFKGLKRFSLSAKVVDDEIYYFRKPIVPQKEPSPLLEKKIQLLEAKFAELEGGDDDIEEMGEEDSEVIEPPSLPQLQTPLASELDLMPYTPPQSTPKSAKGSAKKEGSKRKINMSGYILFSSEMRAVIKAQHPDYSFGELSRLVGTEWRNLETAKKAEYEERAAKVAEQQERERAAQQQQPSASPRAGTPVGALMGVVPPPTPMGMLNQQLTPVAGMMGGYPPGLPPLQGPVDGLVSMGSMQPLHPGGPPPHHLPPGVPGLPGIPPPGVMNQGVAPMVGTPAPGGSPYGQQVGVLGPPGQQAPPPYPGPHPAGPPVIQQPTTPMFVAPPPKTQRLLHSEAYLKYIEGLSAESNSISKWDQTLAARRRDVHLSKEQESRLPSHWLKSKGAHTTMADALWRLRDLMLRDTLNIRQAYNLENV
Sequence of Adenosine receptor A2b (P29275 whole entry): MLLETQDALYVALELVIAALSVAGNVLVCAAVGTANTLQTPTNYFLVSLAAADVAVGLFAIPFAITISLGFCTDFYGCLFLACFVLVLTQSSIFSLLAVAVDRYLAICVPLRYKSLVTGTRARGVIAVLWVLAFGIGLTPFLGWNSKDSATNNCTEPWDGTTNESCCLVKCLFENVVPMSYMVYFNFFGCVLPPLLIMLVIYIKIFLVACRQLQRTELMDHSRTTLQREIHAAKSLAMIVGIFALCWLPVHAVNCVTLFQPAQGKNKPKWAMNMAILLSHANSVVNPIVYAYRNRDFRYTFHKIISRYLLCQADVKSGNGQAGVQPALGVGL

With CCS(=O)(=O)Nc1ccc(Oc2ccc(F)cc2F)c(-c2cn(C)c(=O)c3[nH]ccc23)c1 [MIVEBRESIB] the CLint scaled [1] was 51.7 mL/min/kg, the bioavailability [2] was 68 to 83% and the half-life [3] was 5.8 h. The CLint scaled [4] was 66.7 mL/min/kg, the bioavailability [5] was 50% and the fAUC (Rattus norvegicus [6]) was 0.27 µM·h. The CL free (Liver [7]) was 550 mL/min/kg, the Ki [8] was 2.2 nM and the Kd (Peregrin) was over 1000 nM. It also gave a Kd [9] of over 1000 nM, a Kd [10] of over 1000 nM and a Kd [11] of over 1000 nM. It also gave an inhibition in vivo at 1 mg/kg (Kasumi 1) of 99%, a half-life [12] of 4.4 h and a CLint scaled [13] of 38.3 mL/min/kg. It also gave a CLint scaled [14] of 51.7 mL/min/kg, a clearance (Rattus norvegicus [15]) of 450 mL/min/kg and a bioavailability [16] of 65%. It also gave a Kd (Protein polybromo-1) of over 1000 nM, a Kd [17] of over 1000 nM and a CL free (Liver [18]) of under 81.7 mL/min/kg. It also gave a Kd [19] of over 1000 nM, an IC50 (Adenosine receptor A2b) of 2600 nM and a half-life [20] of 2.6 h. It also gave a clearance [21] of 8.33 mL/min/kg, a Kd [22] of over 1000 nM and a clearance (Mus musculus [23]) of 317 mL/min/kg. It also gave a Kd [24] of over 1000 nM, a fraction unbound at 4 h, 1 µM [25] of 0.023 and a FaFg (Rattus norvegicus [26]) of 0.77. The CL/F [27] was 83.8 mL/min, the Kd [28] was over 1000 nM and the clearance [29] was 5.5 mL/min/kg. It also gave a clearance [30] of 10 mL/min/kg, a CLint scaled [31] of 58.3 mL/min/kg and a clearance [32] of 3.17 mL/min/kg. The Kd [33] was over 1000 nM, the Activity (Mus musculus [34]) was 6% and the FaFg (Mus musculus [35]) was 0.9.
